Data set [1] is described as follows: Half life in Sprague-Dawley rat at 10 mg/kg, iv by HPLC-MS analysis. Format: ADME, organism-based. The conditions noted are these: in vivo. A digest of the protocol:
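Rats fitted with jugular vein catheters for serial blood sampling. Compound dissolved in saline with 5% (v/v) DMSO and given as a single 10 mg/kg dose iv or po after an overnight fast, n = 5 per group. Plasma isolated at once and measured by HPLC with tandem MS detection. Parameters derived by noncompartmental fitting.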

Data set [2] deals with Serine/threonine-protein kinase PAK 5 (Homo sapiens) (UniProt Q9P286). The experiment in a line: Inhibition of recombinant human PAK5 (425 to end residues) at 1 uM using RRRLSFAEPG as substrate incubated for 40 mins in presence of [gamma-33P]-ATP by scintillation counting method relative to control.
The target of data set [3] is Ribosomal protein S6 kinase alpha-6 (Homo sapiens) (UniProt Q9UK32). The data set can be described thus: Inhibition of recombinant human full length RSK4 at 1 uM using LRRASLG as substrate incubated for 40 mins in presence of [gamma-33P]-ATP by scintillation counting method relative to control.
Data set [4] has as its target cGMP-dependent protein kinase 1 (Homo sapiens) (UniProt Q13976). The experiment in a line: Inhibition of recombinant human full length PKG1alpha at 1 uM using RRRLSFAEPG as substrate incubated for 40 mins in presence of [gamma-33P]-ATP by scintillation counting method relative to control.
Data set [5] can be described thus: Toxicity in BALB/c mouse assessed as effect on blood parameter by measuring basophils content at 40 mg/kg, po administered once two days for 4 times by hematology analyzer. Particulars: in vivo.
Data set [6] concerns the target 5'-AMP-activated protein kinase catalytic subunit alpha-1 (Homo sapiens) (UniProt Q13131). The data set can be described thus: Inhibition of recombinant full length human AMPKalpha1 at 1 uM using AMARAASAAALAR as substrate incubated for 40 mins in presence of [gamma-33P]-ATP by scintillation counting method relative to control. A digest of the protocol:
(§1)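 Kinase panel profiling at 1 μM performed by Eurofins KinaseProfiler; percent inhibition reported as mean of two independent experiments.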

Data set [7] has as its target Serine/threonine-protein kinase haspin (Homo sapiens) (UniProt Q8TF76). The data set can be described thus: Inhibition of recombinant human Haspin (471 to end residues) at 1 uM using RARTLSFAEPG as substrate incubated for 40 mins in presence of [gamma-33P]-ATP by scintillation counting method relative to control.
Data set [8] has as its target Proto-oncogene tyrosine-protein kinase Src (Homo sapiens) (UniProt P12931). The experiment in a line: Inhibition of full length recombinant human c-SRC at 1 uM using KVEKIGEGTYGVV as substrate incubated for 40 mins in presence of [gamma-33P]-ATP by scintillation counting method relative to control. A digest of the protocol: as §1
Data set [9] deals with ALK tyrosine kinase receptor (Homo sapiens) (UniProt Q9UM73). The data set can be described thus: Inhibition of recombinant human ALK (1058 to end residues) at 1 uM using KKKSPGEYVNIEF as substrate incubated for 40 mins in presence of [gamma-33P]-ATP by scintillation counting method relative to control. A digest of the protocol:
as §1

The subject of data set [10] is Platelet-derived growth factor receptor alpha (Homo sapiens), P16234 [D842V]. The experiment in a line: Inhibition of recombinant human PDGFRalpha D842V mutant (550 to end residues) at 1 uM using GGMEDIYFEFMGGKKK as substrate incubated for 40 mins in presence of [gamma-33P]-ATP by scintillation counting method relative to control. A digest of the protocol: (§2)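 Tested at a single 1 uM in an outsourced commercial kinase-profiling panel, read as percent inhibition. Each value is the mean of two independent experiments.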

The test system of data set [11] is PI3-kinase p110-alpha/p85-alpha (Homo sapiens), P27986+P42336 [H1047R]. The data set can be described thus: Inhibition of recombinant human full length PI3K p110alpha/p85alpha H1047R mutant at 1 uM using phosphatidylinositol 4,5-bisphosphate as substrate incubated for 40 mins in presence of [gamma-33P]-ATP by scintillation counting method relative to control. The data set is classed as protein-complex assay.

The target in data set [12] is Ephrin type-A receptor 4 (Homo sapiens) (UniProt P54764). The data set can be described thus: Inhibition of recombinant human EPhA4 (601 to 892 residues) at 1 uM using poly(Glu, Tyr) 4:1 as substrate incubated for 40 mins in presence of [gamma-33P]-ATP by scintillation counting method relative to control.
The nature of data set [13]: Toxicity in NOD/SCID BALB/c mouse xenografted with human SiHa cells assessed as effect on blood parameter by measuring RDW at 40 mg/kg, po administered once two days for 4 times by hematology analyzer. The data set is classed as organism-based. Particulars: in vivo.
Data set [14] addresses Mitogen-activated protein kinase 11 (Homo sapiens) (UniProt Q15759). The data set can be described thus: Inhibition of recombinant human full length SAPK2b at 1 uM using myelin basic protein as substrate incubated for 40 mins in presence of [gamma-33P]-ATP by scintillation counting method relative to control. The method, boiled down:
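Single-point inhibition at 1 uM measured in a commercial kinase profiling panel (KinaseProfiler); each value is the mean of two independent experiments.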

Data set [15] addresses MAP kinase-activated protein kinase 2 (Homo sapiens) (UniProt P49137). The experiment in a line: Inhibition of recombinant human MAPKAPK2 (46 to end residues) at 1 uM using KKLNRTLSVA as substrate incubated for 40 mins in presence of [gamma-33P]-ATP by scintillation counting method relative to control.
Data set [16] deals with PI3-kinase p110-alpha/p85-alpha (Homo sapiens), P27986+P42336 [E542K]. The experiment in a line: Inhibition of recombinant human full length PI3K p110alpha/p85alpha E542K mutant at 1 uM using phosphatidylinositol 4,5-bisphosphate as substrate incubated for 40 mins in presence of [gamma-33P]-ATP by scintillation counting method relative to control. The data set is classed as protein-complex assay.

In data set [17] the target is Ephrin type-A receptor 8 (Homo sapiens) (UniProt P29322). The experiment in a line: Inhibition of recombinant human EPhA8 (615 to 911 residues) at 1 uM using KTFCGTPEYLAPEVRREPRILSEEEQEMFRDFDYIADWC as substrate incubated for 40 mins in presence of [gamma-33P]-ATP by scintillation counting method relative to control.
In data set [18] the test system is MDA-MB-231. The experiment in a line: Induction of cell cycle arrest in human MDA-MB-231 cells assessed as accumulation in G2/M phase at 20 to 40 nM incubated for 36 hrs by propidium iodide staining based flow cytometry. The data set is classed as functional. A digest of the protocol:
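Cells were treated with graded concentrations for 36 h, then fixed overnight in 70% ice-cold ethanol at 4°C and resuspended in PBS. Staining used 50 µg/ml PI plus 5 µg/ml RNase at 37°C for 30 min. DNA content was analysed by FACS to give G0/G1, S and G2/M fractions.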

Data set [19] addresses Transcription initiation factor TFIID subunit 1-like (Homo sapiens) (UniProt Q8IZX4). The data set can be described thus: Inhibition of recombinant human TAF1L (1428 to end residues) at 1 uM using RRRFRPASPLRGPPK as substrate incubated for 40 mins in presence of [gamma-33P]-ATP by scintillation counting method relative to control. A digest of the protocol:
as §2

Data set [20] has as its system MDA-MB-231. The experiment in a line: Induction of apoptosis in human MDA-MB-231 cells assessed as decrease in Ki67 expression at 20 to 40 nM incubated for 48 hrs by Western blot analysis. Format: functional, cell-based. The method, boiled down:
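Cells were treated for 48 h, washed three times with PBS, and lysed in RIPA buffer. Immunoblots used anti-Rb, anti-phospho-Rb, anti-Ki67 and anti-Bcl-2 (each 1:1000), with β-actin as loading control.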

Active and inactive are the calls of the source. The rule behind the calls is not given here.

Ephrin type-A receptor 4 (Homo sapiens), sequence (P54764 whole entry, the tested form may be a part): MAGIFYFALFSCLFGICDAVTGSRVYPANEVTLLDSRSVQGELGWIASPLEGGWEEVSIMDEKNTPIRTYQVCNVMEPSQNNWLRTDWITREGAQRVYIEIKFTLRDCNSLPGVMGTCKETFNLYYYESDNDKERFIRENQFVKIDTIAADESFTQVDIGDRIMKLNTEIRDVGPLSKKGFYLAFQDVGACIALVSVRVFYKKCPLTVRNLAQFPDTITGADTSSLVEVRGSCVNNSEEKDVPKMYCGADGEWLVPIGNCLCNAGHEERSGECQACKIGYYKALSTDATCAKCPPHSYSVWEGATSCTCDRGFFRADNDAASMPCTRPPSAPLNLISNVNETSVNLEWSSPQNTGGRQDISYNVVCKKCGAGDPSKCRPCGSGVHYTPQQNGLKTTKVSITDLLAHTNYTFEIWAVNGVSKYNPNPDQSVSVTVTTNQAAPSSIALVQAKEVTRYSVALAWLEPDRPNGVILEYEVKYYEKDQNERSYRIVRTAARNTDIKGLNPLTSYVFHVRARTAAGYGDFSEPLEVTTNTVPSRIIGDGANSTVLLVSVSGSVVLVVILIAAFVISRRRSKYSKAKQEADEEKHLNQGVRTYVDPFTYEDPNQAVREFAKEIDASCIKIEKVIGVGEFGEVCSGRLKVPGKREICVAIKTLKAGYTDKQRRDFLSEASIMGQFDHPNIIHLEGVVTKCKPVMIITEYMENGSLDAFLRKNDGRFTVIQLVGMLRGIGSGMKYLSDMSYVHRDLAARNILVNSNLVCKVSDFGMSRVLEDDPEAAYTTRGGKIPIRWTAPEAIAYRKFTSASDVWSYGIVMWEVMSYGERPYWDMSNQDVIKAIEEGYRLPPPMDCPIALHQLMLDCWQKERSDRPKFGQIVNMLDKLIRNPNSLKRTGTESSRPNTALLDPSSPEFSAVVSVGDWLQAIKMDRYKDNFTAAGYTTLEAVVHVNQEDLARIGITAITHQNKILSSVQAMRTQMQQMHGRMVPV
cGMP-dependent protein kinase 1 (Homo sapiens), sequence (Q13976 whole entry): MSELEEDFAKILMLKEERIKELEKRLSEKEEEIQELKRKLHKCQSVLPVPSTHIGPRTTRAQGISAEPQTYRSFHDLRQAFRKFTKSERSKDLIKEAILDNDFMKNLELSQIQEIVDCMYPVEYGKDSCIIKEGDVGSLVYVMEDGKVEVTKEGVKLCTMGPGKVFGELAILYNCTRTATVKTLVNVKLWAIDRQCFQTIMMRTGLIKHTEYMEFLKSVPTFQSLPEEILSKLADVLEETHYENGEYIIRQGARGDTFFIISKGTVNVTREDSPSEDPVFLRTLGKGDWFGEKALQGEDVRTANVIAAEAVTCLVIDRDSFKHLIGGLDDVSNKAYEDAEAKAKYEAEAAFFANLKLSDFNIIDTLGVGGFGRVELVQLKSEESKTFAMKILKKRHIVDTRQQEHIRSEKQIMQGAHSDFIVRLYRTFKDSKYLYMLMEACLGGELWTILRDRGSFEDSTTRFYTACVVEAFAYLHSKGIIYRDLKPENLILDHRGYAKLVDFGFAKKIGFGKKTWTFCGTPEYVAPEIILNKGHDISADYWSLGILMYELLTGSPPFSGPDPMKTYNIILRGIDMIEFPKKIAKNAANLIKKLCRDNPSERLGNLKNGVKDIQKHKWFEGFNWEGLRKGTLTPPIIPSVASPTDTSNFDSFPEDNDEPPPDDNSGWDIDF
Proto-oncogene tyrosine-protein kinase Src (Homo sapiens), sequence (P12931 2-536 limits assumed): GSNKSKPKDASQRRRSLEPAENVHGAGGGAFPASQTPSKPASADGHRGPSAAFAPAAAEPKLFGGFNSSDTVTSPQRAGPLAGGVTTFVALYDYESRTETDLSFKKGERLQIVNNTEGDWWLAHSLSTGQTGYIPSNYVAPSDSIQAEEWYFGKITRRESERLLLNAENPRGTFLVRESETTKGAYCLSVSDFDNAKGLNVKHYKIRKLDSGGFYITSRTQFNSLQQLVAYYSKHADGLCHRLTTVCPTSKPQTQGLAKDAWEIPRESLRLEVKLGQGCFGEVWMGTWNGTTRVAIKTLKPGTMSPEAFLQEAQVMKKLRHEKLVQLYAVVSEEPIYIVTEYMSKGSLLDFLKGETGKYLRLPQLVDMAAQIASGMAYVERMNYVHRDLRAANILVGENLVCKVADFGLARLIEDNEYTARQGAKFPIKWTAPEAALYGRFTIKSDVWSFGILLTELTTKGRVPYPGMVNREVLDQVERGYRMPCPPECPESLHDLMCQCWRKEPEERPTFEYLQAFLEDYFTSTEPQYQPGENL
ALK tyrosine kinase receptor (Homo sapiens), sequence (Q9UM73 19-1620 limits assumed): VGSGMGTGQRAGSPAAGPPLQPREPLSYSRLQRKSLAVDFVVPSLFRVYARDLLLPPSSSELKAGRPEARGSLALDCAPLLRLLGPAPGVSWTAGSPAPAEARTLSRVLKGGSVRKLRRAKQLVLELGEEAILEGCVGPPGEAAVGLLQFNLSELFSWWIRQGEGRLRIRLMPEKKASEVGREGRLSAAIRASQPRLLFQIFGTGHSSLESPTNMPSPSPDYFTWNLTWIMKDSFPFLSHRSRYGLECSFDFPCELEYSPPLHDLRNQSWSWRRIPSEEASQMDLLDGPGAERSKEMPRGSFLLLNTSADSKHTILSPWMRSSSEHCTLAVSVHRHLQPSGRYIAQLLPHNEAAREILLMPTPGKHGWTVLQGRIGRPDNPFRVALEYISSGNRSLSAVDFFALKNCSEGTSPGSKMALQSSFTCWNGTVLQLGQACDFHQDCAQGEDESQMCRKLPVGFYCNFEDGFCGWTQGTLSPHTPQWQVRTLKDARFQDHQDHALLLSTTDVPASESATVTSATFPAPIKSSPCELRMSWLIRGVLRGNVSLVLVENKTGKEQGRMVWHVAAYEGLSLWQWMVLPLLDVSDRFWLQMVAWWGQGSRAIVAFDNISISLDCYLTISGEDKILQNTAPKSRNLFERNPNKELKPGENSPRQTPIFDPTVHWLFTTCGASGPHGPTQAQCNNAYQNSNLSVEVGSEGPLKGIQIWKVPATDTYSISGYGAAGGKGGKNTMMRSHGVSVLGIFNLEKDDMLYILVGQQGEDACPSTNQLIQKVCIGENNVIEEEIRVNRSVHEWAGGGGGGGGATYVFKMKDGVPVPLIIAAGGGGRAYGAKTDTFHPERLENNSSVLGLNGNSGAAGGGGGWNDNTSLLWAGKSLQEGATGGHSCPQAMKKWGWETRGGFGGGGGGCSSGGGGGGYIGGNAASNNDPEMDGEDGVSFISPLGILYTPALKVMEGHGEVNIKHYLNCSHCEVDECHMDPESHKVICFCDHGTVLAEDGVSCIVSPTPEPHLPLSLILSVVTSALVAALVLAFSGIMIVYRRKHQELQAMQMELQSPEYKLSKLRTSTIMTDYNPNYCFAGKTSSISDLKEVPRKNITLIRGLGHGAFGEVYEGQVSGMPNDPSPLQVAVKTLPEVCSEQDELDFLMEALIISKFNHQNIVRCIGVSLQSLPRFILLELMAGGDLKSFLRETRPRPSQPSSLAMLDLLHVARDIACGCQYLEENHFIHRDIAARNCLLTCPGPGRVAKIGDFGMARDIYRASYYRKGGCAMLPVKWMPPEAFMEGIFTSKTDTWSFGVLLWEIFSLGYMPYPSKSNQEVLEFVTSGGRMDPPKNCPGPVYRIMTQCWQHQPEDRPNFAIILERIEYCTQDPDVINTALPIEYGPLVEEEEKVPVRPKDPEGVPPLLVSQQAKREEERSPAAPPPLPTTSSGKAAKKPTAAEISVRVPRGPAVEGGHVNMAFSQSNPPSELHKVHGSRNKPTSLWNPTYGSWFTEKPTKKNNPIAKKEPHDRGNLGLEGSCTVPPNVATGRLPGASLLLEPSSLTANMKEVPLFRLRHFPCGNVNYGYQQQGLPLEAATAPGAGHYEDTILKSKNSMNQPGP
Mitogen-activated protein kinase 11 (Homo sapiens), sequence (Q15759 whole entry): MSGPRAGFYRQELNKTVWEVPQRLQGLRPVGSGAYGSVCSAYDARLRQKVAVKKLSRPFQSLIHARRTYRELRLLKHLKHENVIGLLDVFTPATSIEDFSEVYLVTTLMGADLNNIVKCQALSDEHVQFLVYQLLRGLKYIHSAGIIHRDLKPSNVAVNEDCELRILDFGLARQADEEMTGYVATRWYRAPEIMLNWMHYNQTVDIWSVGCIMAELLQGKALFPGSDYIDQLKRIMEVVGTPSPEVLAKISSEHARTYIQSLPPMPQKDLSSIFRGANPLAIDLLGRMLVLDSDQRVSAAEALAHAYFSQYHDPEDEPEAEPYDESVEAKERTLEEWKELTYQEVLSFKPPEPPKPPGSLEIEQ
Serine/threonine-protein kinase haspin (Homo sapiens), sequence (Q8TF76 whole entry): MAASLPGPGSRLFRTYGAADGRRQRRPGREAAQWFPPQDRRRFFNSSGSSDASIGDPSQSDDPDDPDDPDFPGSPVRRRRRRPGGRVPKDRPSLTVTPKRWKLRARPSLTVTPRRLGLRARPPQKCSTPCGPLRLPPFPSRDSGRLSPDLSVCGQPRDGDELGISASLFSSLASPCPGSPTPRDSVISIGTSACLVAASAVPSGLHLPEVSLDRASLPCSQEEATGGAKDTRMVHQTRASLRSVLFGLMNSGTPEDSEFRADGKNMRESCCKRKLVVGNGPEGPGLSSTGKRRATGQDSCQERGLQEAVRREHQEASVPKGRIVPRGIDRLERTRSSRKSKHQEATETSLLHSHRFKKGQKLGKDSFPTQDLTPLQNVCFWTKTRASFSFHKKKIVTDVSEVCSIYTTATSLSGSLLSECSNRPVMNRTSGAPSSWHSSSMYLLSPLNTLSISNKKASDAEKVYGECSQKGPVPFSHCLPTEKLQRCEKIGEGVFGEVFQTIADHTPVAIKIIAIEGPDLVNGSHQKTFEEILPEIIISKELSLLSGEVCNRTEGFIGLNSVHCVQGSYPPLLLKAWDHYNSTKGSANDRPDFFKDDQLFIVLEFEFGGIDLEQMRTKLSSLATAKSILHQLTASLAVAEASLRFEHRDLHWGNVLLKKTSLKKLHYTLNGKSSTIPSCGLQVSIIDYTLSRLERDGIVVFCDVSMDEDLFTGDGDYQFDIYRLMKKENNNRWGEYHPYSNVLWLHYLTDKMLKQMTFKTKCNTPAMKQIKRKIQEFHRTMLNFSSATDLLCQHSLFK

In [1], `Cc1ccc(NC(=O)C2(C(=O)Nc3ccc(Nc4ncc(F)c(-c5cc(F)c6nc(C)n(C(C)C)c6c5)n4)cc3)CC2)cc1` gave a half-life of 2 h. Also, the inhibition in data set [2] was 28%; in data set [3], 22%; in [4] it was 51%; in [6] it was 40%; in [7], 22%; in data set [8], 80%. In addition, the inhibition in data set [9] is 18%; in data set [10] it was 48%; in [11], 7%; in data set [12], 28%; in data set [14], 0%; in data set [15], 12%. The values for the inhibition in [16], in [17] and in [19] were 5%, 15% and 0%, respectively. Also, the Activity entry in data set [5] and in [13] was “Non-Toxic” in each case. Moreover, the outcome in the data set on MDA-MB-231 [18] and in the data set with MDA-MB-231 [20] was Active.

Values taken from ChEMBL document CHEMBL4406821, “Novel dual inhibitors targeting CDK4 and VEGFR2 synergistically suppressed cancer progression and angiogenesis” (Eur J Med Chem, 2019).
